Experimental data published in ChEMBL document CHEMBL4257584, “Sterol 14α-Demethylase Structure-Based Optimization of Drug Candidates for Human Infections with the Protozoan Trypanosomatidae” (J Med Chem, 2018).
Activity calls are given as the source filed them. The calls are words filed in the database; no cut-off is given here.

Experiments:
Mus musculus [1] = assay: Toxicity in Swiss Webster mouse assessed as effect on skin at 200 mg/kg, po administered as single dose measured after 48 hrs; assay type: organism-based; conditions: in vivo
Outline: (§1)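 Swiss Webster mice (21–23 g, n=3) get a single oral 200 mg/kg dose, given as in the PK study. They are inspected for toxic and sub-toxic signs per OECD guidelines (behaviour, motility, neurological state, skin, fur), and body weight is tracked 0–48 h. At 48 h, mice are euthanized and organ weights are normalized to body weight. Blood is taken for haematology and plasma biochemistry.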

[2] = Drug uptake in BALB/c mouse heart at 25 mg/kg, po via gavage measured after 4 hrs post dose by […]; assay type: ADME, organism-based; conditions: read-out: Drug uptake
Outline: (§2)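 BALB/c mice get a single oral gavage dose of 25 mg/kg; tissues are collected 4 h post-dose. About 100 mg tissue is diluted 5-fold in PBS and homogenized. Homogenate is extracted as for plasma (ketoconazole internal standard, acetonitrile extraction) and quantified by HPLC-UV at 291 nm, 0.1 μM detection limit, n=2.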

[3] = molecular target: Sterol 14-alpha demethylase (Trypanosoma cruzi (strain CL Brener), UniProt Q7Z1V1); assay: Binding affinity to Trypanosoma cruzi Y CYP51A expressed in Escherichia coli
Outline: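 Recombinant CYP51A from Y strain T. cruzi, expressed in E. coli and purified, titrated spectrally at 0.5 μM P450 in 5 cm path cuvettes with ligand over 0.1–1 μM. Type of absorbance change in difference spectra Δ(A430-A411) plotted against ligand concentration. Apparent Kd obtained by fitting to the Morrison quadratic tight-binding equation by nonlinear regression.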

Mus musculus [4] = assay: Toxicity in Swiss Webster mouse at 200 mg/kg, po administered as single dose measured after 48 hrs measured at 48 hrs post dose; assay type: organism-based; conditions: in vivo; outline: as §1
Mus musculus [5] = assay: Toxicity in Swiss Webster mouse assessed as effect on heart weight at 200 mg/kg, po administered as single dose measured after 48 hrs; assay type: organism-based; conditions: in vivo; outline: as §1
[6] = Intrinsic clearance in CD1 mouse liver microsomes at 1 uM preincubated for 5 mins followed by NADPH addition and measured after 45 mins by LC/MS/MS analysis; assay type: ADME, microsome; conditions: read-out: CLH
Trypanosoma cruzi [7] = assay: Antiparasitic activity against GFP-expressing Trypanosoma cruzi Y amastigote formss infected in cardiomyocytes assessed as reduction in rate of parasite multiplication within infected cardiomyocytes measured at 72 hrs post infection by fluorescence microscopy; assay type: functional, organism-based
Outline: (§3)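 GFP-expressing trypomastigotes (Tulahuen or Y strain) infect cardiomyocyte monolayers at 10 parasites per cell, in DMEM + 10% FBS. Unbound parasites are washed off. At 24 h of infection, inhibitors at 0.5–25 nM in DMSO/DMEM are added and cultured 48 h. Read-out is at 72 h post-infection as GFP fluorescence (RFU) after PBS wash; microscopy uses paraformaldehyde fixation, DAPI and phalloidin stain. Triplicate.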

Mus musculus [8] = assay: Toxicity in Swiss Webster mouse assessed as effect on spleen weight at 200 mg/kg, po administered as single dose measured after 48 hrs; assay type: organism-based; conditions: in vivo; outline: as §1
[9] = Intrinsic clearance in human liver microsomes at 1 uM preincubated for 5 mins followed by NADPH addition and measured after 45 mins by LC/MS/MS analysis; assay type: ADME, microsome; conditions: read-out: CLH
[10] = Half life in Sprague-Dawley rat liver microsomes at 1 uM preincubated for 5 mins followed by NADPH addition and measured by LC/MS/MS analysis; assay type: ADME, microsome; conditions: microsomes, 1 µM
[11] = Lipophilicity, log P of the compound; assay type: physicochemical; conditions: octanol/water
[12] = Hepatic clearance in CD1 mouse liver microsomes at 1 uM preincubated for 5 mins followed by NADPH addition and measured after 45 mins by LC/MS/MS analysis; assay type: ADME, microsome
[13] = molecular target: Putative lanosterol 14-alpha-demethylase (Leishmania infantum) (UniProt A2TEF2); assay: Inhibition of Leishmania infantum CYP51 expressed in Escherichia coli using [3-3H]-obtusifoliol as substrate after 60 mins by LC-MS analysis
Outline: (§4)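 Reconstituted reaction: 1 μM purified CYP51, 2 μM T. brucei NADPH-P450 reductase, 100 μM dilauroylphosphatidylcholine, isocitrate dehydrogenase/isocitrate regeneration, 50 mM K phosphate pH 7.2, 10% glycerol. [3-3H]sterol substrate at 50 μM final (eburicol for T. cruzi; obtusifoliol for T. brucei and L. infantum) with inhibitor at 1.1 μM final. Preincubate 60 s at 37 °C, start with 100 μM NADPH, run 60 min, EtOAc extraction. Gives % inhibition of 14α-demethylation, triplicate, mean ± SD.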

Mus musculus [14] = assay: Toxicity in Swiss Webster mouse assessed as effect on body weight at 200 mg/kg, po administered as single dose measured after 48 hrs; assay type: organism-based; conditions: in vivo; outline: as §1
Mus musculus [15] = assay: Toxicity in Swiss Webster mouse assessed as effect on neurological conditions at 200 mg/kg, po administered as single dose measured after 48 hrs; assay type: organism-based; conditions: in vivo; outline: as §1
[16] = Drug uptake in BALB/c mouse lungs at 25 mg/kg, po via gavage measured after 4 hrs post dose by […]; assay type: ADME, organism-based, Lung; conditions: read-out: Drug uptake; outline: as §2
Mus musculus [17] = assay: Toxicity in Swiss Webster mouse assessed as effect on animal behavior at 200 mg/kg, po administered as single dose measured after 48 hrs; assay type: organism-based; conditions: in vivo; outline: as §1
Mus musculus [18] = assay: Toxicity in Swiss Webster mouse assessed as effect on kidney weight at 200 mg/kg, po administered as single dose measured after 48 hrs; assay type: organism-based; conditions: in vivo; outline: as §1
[19] = Drug uptake in BALB/c mouse brain at 25 mg/kg, po via gavage measured after 4 hrs post dose by […]; assay type: ADME, organism-based; conditions: read-out: Drug uptake; outline: as §2
[20] = molecular target: Sterol 14-alpha demethylase (Trypanosoma cruzi (strain CL Brener)) (UniProt Q7Z1V1); assay: Inhibition of Trypanosoma cruzi Y CYP51 expressed in Escherichia coli using [3-3H]-eburicol as substrate after 60 mins by LC-MS analysis; outline: as §4
[21] = Intrinsic clearance in Sprague-Dawley rat liver microsomes at 1 uM preincubated for 5 mins followed by NADPH addition and measured after 45 mins by LC/MS/MS analysis; assay type: ADME, microsome; conditions: read-out: CLH
[22] = Half life in human liver microsomes at 1 uM preincubated for 5 mins followed by NADPH addition and measured by LC/MS/MS analysis; assay type: ADME, microsome; conditions: microsomes, 1 µM
[23] = Hepatic clearance in Sprague-Dawley rat liver microsomes at 1 uM preincubated for 5 mins followed by NADPH addition and measured after 45 mins by LC/MS/MS analysis; assay type: ADME, microsome
Outline: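 Pooled liver microsomes at 0.5 mg/mL: human (mixed gender), male Sprague-Dawley rat, or male CD-1 mouse, with test compound at 1 μM, triplicate. In vitro t1/2 is scaled to CLint (45 mg microsomes/g liver; 45 g liver/kg scaling factor). CLhep uses well-stirred model with hepatic blood flow 21 (human), 70 (rat), 90 (mouse) mL/min/kg.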

Mus musculus [24] = assay: Toxicity in Swiss Webster mouse assessed as effect on motility at 200 mg/kg, po administered as single dose measured after 48 hrs; assay type: organism-based; conditions: in vivo; outline: as §1
Trypanosoma cruzi [25] = assay: Antiparasitic activity against GFP-expressing Trypanosoma cruzi Tulahuen amastigote formss infected in cardiomyocytes assessed as reduction in rate of parasite multiplication within infected cardiomyocytes measured at 72 hrs post infection by fluorescence microscopy; assay type: functional, organism-based; outline: as §3
[26] = Drug uptake in BALB/c mouse blood at 25 mg/kg, po via gavage measured after 4 hrs post dose by […]; assay type: ADME, organism-based; conditions: read-out: Drug uptake; outline: as §2
[27] = Drug uptake in BALB/c mouse spleen at 25 mg/kg, po via gavage measured after 4 hrs post dose by […]; assay type: ADME, organism-based; conditions: read-out: Drug uptake; outline: as §2
Mus musculus [28] = assay: Toxicity in Swiss Webster mouse assessed as alteration in body to organ ratio at 200 mg/kg, po administered as single dose measured after 48 hrs; assay type: organism-based; conditions: in vivo; outline: as §1

Chain of Putative lanosterol 14-alpha-demethylase (Leishmania infantum) (A2TEF2 1-480): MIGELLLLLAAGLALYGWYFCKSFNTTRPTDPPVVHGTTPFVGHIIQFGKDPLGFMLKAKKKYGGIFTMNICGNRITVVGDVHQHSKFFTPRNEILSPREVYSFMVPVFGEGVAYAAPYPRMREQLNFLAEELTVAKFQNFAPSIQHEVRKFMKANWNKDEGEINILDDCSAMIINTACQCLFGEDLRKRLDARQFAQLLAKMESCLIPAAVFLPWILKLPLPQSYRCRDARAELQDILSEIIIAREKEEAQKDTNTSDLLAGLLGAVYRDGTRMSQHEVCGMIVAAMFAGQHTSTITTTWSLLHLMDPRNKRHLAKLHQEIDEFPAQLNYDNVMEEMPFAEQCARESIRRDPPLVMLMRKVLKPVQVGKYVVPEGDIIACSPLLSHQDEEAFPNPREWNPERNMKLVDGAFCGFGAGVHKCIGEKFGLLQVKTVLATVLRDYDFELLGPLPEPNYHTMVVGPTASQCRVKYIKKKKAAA
Chain of Sterol 14-alpha demethylase (Q7Z1V1 whole entry): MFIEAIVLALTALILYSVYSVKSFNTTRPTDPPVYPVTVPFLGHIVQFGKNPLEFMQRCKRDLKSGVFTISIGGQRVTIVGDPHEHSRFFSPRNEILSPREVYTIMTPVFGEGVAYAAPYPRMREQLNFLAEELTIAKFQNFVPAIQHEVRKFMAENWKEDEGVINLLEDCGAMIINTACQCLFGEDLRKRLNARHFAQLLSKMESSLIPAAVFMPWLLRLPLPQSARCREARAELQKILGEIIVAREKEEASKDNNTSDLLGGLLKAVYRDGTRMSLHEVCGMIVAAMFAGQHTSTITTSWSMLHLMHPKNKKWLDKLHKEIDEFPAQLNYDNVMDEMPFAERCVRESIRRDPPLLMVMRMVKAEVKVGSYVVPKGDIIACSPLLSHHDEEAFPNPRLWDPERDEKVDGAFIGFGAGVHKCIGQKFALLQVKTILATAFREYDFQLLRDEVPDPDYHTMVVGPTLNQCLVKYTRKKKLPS
Chain of Sterol 14-alpha demethylase (Trypanosoma cruzi (strain CL Brener)) (Q7Z1V1 whole entry, looked up): as the sequence (Q7Z1V1 whole entry) above

**Q.** Which Activity (Mus musculus [1]) does the source give for `O=C(N[C@@H](Cn1ccnc1)c1c(F)cc(-c2ccc(F)cc2)cc1F)c1ccc(-c2nnc(-c3ccccc3)o2)cc1` here?
**A.** Non-Toxic

**Q.** And the concentration at 4 h [2]?
**A.** 56 µM

**Q.** What about the Kd [3] of the same compound?
**A.** 8.4 nM

**Q.** What about the NOAEL (Mus musculus [4]) of the same compound?
**A.** > 200 mg/kg

**Q.** What about the Activity (Mus musculus [5]) of the same compound?
**A.** Non-Toxic

**Q.** And the CLint scaled at 1 µM [6]?
**A.** 237 mL/min/kg

**Q.** What about the EC50 (Trypanosoma cruzi [7]) of the same compound?
**A.** 1 nM

**Q.** And the Activity (Mus musculus [8])?
**A.** Non-Toxic

**Q.** And the CLint scaled at 1 µM [9]?
**A.** 19.4 mL/min/kg

**Q.** And the t1/2 [10]?
**A.** 50 min

**Q.** And the logP [11]?
**A.** 5.6

**Q.** And the CLhep predicted at 1 µM [12]?
**A.** 65.2 mL/min/kg

**Q.** And the inhibition [13]?
**A.** Active

**Q.** And the Activity (Mus musculus [14])?
**A.** Non-Toxic

**Q.** What about the Activity (Mus musculus [15]) of the same compound?
**A.** Non-Toxic

**Q.** And the concentration at 4 h [16]?
**A.** 57 µM

**Q.** And the Activity (Mus musculus [17])?
**A.** Non-Toxic

**Q.** And the Activity (Mus musculus [18])?
**A.** Non-Toxic

**Q.** What about the concentration at 4 h [19] of the same compound?
**A.** 3 µM

**Q.** What about the inhibition [20] of the same compound?
**A.** Active

**Q.** And the CLint scaled at 1 µM [21]?
**A.** 55.8 mL/min/kg

**Q.** And the t1/2 [22]?
**A.** 64 min

**Q.** What about the CLhep predicted at 1 µM [23] of the same compound?
**A.** 31.1 mL/min/kg

**Q.** And the Activity (Mus musculus [24])?
**A.** Non-Toxic

**Q.** And the EC50 (Trypanosoma cruzi [25])?
**A.** 0.5 nM

**Q.** What about the concentration at 4 h [26] of the same compound?
**A.** 25 µM

**Q.** And the concentration at 4 h [27]?
**A.** 63 µM

**Q.** What about the Activity (Mus musculus [28]) of the same compound?
**A.** Non-Toxic
